According to ChEMBL document CHEMBL1157060, “Antiviral and anti-inflammatory metabolites from the soft coral Sinularia capillosa” (J Nat Prod, 2010):
Activity calls are given as the source filed them. No cut-off for these calls is given here.

Assays:
Klebsiella aerogenes = assay: Antibacterial activity against Enterobacter aerogenes ATCC 13048 at 100 ug/ml after 24 hrs; type: functional, organism-based
P388 = assay: Cytotoxicity against mouse P388 cells after 2 days by MTT assay; type: functional; conditions: for EC50: P388, 48 h, read-out: ED50 (the source's name)
Method in brief: (§1)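 The value reported is the ED50 against each tumour cell line. Mithramycin was run as positive control.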

A549 = assay: Cytotoxicity against human A549 cells after 2 days by MTT assay; type: functional; method in brief: as §1
HT-29 = assay: Cytotoxicity against human HT-29 cells after 2 days by MTT assay; type: functional; method in brief: as §1
Salmonella enterica = assay: Antibacterial activity against Salmonella enteritidis ATCC 13076 at 100 ug/ml after 24 hrs; type: functional, organism-based; conditions: Salmonella enterica subsp. enterica serovar Enteritidis
Serratia marcescens = assay: Antibacterial activity against Serratia marcescens ATCC 25419 at 100 ug/ml after 24 hrs; type: functional, organism-based
Shigella sonnei = assay: Antibacterial activity against Shigella sonnei ATCC 11060 at 100 ug/ml after 24 hrs; type: functional, organism-based
Yersinia enterocolitica = assay: Antibacterial activity against Yersinia enterocolitica ATCC 23715 at 100 ug/ml after 24 hrs; type: functional, organism-based
RAW264.7 [1] = assay: Antiinflammatory activity in mouse RAW264.7 cells assessed as inhibition of LPS-stimulated COX2 expression at 10 uM after 16 hrs by Western blot analysis relative to control; type: functional
Method in brief: (§2)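 LPS-stimulated RAW 264.7 macrophages were treated with each compound at 10 µM. iNOS and COX-2 protein levels were measured by immunoblot, with β-actin also probed. Band intensity was expressed relative to the LPS-alone group, set at 100%. Data are mean ± SEM (n = 5), and significance versus LPS alone was set at P < 0.05. CAPE at 10 µM served as positive control.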

RAW264.7 [2] = assay: Antiinflammatory activity in mouse RAW264.7 cells assessed as inhibition of LPS-stimulated iNOS expression at 10 uM after 16 hrs by Western blot analysis relative to control; type: functional; method in brief: as §2
Human betaherpesvirus 5 = assay: Antiviral activity against HCMV assessed as protection from virus-induced cytopathogenicity after 7 days by coulter counter; type: functional, organism-based; conditions: Human betaherpesvirus 5, 168 h

Row | SMILES | Activity (Klebsiella aerogenes) | Activity (P388) | Activity (A549) | Activity (HT-29) | Activity (Salmonella enterica) | Activity (Serratia marcescens) | Activity (Shigella sonnei) | Activity (Yersinia enterocolitica) | inhibition (RAW264.7 [1]) | inhibition (RAW264.7 [2]) | IC50 (Human betaherpesvirus 5) [µM] | EC50 (P388) [µM] | EC50 (A549; A549, 48 h, read-out: ED50 (the source's name)) [µM] | EC50 (HT-29; HT-29, 48 h, read-out: ED50 (the source's name)) [µM]
1 | C=C1CC[C@H](C)/C(C)=C\[C@H]2[C@H]1CC[C@]2(C)O | inactive | inactive | inactive | inactive | inactive | inactive | inactive | inactive | inactive | inactive | – | – | – | –
2 | C=CC(=C)C(CCC(C)Cc1cc(C(=O)OC)co1)OC(C)=O (stereo unspecified) | inactive | inactive | inactive | inactive | inactive | inactive | inactive | inactive | inactive | inactive | – | – | – | –
3 | C/C(=C\Cc1cc(O)c(C)cc1O)CC/C=C(\C)Cc1cc(C)co1 | inactive | inactive | inactive | inactive | inactive | inactive | inactive | inactive | inactive | – | 15 | – | – | –
4 | CC1=CC(=O)C(C/C=C(\C)CC/C=C(\C)CC/C=C(\C)CC[C@H](O)C(C)(C)O)=CC1=O [CAPILLOQUINONE] | inactive | – | inactive | inactive | inactive | inactive | inactive | inactive | inactive | – | – | 9.8 | – | –
5 | C/C(=C\CC[C@]1(C)C=Cc2cc(O)c(C)cc2O1)Cc1cc(C)co1 [CAPILLOBENZOPYRANOL] | inactive | – | inactive | inactive | inactive | inactive | inactive | inactive | inactive | – | – | 12.7 | – | –
6 | C=C/C(C)=C/CCC(C)Cc1cc(C(=O)O)co1 (stereo unspecified) | inactive | inactive | inactive | inactive | inactive | inactive | inactive | inactive | inactive | inactive | – | – | – | –
7 | CC1(C)CC(O)C[C@@]2(C)OC(=O)C=C12 (stereo partly specified) | inactive | inactive | inactive | inactive | inactive | inactive | inactive | inactive | inactive | inactive | – | – | – | –
8 | CO[C@](C)(CC/C=C(\C)Cc1cc(C)co1)[C@@H]1Cc2cc(O)c(C)cc2O1 [CAPILLOBENZOFURANOL] | inactive | inactive | inactive | inactive | inactive | inactive | inactive | inactive | inactive | inactive | 13.5 | – | – | –
9 | CO[C@H](C(=O)[C@@H](O)[C@@H](C)O)[C@@H]1Cc2cc3cc(O[C@H]4C[C@@H](O[C@@H]5C[C@@H](O)[C@H](O)[C@@H](C)O5)[C@H](O)[C@@H](C)O4)c(C)c(O)c3c(O)c2C(=O)[C@H]1O[C@H]1C[C@@H](O[C@@H]2C[C@@H](O)[C@@H](O[C@@H]3C[C@](C)(O)[C@H](O)[C@@H](C)O3)[C@@H](C)O2)[C@H](O)[C@@H](C)O1 [PLICAMYCIN] | – | – | – | – | – | – | – | – | – | – | – | 0.06 | 0.07 | 0.07
10 | CC1=CC(=O)C(C/C=C(\C)CC/C=C(\C)Cc2cc(C)co2)=CC1=O | inactive | inactive | inactive | inactive | inactive | inactive | inactive | inactive | – | – | 5.9 | – | – | –
